For one test, the target named is uPA (Homo sapiens, UniProt P00749, C299A/N322Q). The test is described as follows: Chromogenic enzyme inhibition assay, uPA serine protease domain. In kind it is biochemical. The method, boiled down: (§1)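 Serine protease domains (uPA, matriptase) expressed in Pichia pastoris X-33. 2 nM enzyme preincubated 15 min at 37°C with varied test compound in 0.01 M HEPES, 0.15 M NaCl, pH 7.4, 0.1% BSA. Substrate at about Km: S-2444 for uPA, S-2288 for matriptase. Initial rates read at 405 nm; IC50 from a sigmoidal nonlinear fit.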

For the next test, the target named is murine uPA (muPA) (Mus musculus, UniProt P06869). Put plainly: Chromogenic enzyme inhibition assay, murine uPA serine protease domain. In kind it is biochemical. The method, boiled down:
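Mouse uPA serine protease domain, expressed as E. coli BL21(DE3) inclusion bodies, then refolded and purified. 2 nM enzyme preincubated 15 min at 37°C with varied test compound in 0.01 M HEPES, 0.15 M NaCl, pH 7.4, 0.1% BSA. S-2444 then added at about Km. Initial velocities read at 405 nm; IC50 from a sigmoidal nonlinear regression.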

Another test addresses plasma kallikrein (PK) (Homo sapiens, UniProt P03952). Put plainly: Chromogenic enzyme inhibition assay, plasma kallikrein. The format is biochemical.
The next test addresses factor XIa (FXIa) (Homo sapiens, UniProt P03951). Put plainly: Chromogenic enzyme inhibition assay, factor XIa. The format is biochemical. An outline of the steps: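 Recombinant FXIa serine protease domain expressed in Pichia pastoris X-33. 2 nM enzyme preincubated 15 min at 37°C with a range of test compound concentrations in 0.01 M HEPES, 0.15 M NaCl, pH 7.4, 0.1% BSA. Chromogenic substrate was then added at about its Km. Initial velocities were read at 405 nm, and IC50 came from a sigmoidal nonlinear fit.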

A further test deals with T1, matriptase (Homo sapiens, UniProt Q9Y5Y6).
T1 sequence (Q9Y5Y6 615-854 limits assumed): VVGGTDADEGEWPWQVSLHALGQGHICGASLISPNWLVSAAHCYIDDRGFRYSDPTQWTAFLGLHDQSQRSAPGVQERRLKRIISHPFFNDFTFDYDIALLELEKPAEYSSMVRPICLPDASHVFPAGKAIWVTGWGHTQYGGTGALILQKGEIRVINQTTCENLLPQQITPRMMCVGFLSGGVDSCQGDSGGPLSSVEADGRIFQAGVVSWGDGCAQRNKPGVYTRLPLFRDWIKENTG
The test is described as follows: Chromogenic enzyme inhibition assay, matriptase. The format is biochemical. An outline of the steps:
as §1

A further test has as its system SARS-CoV-2. Particulars: by acting against TMPRSS2; cited from earlier work.

The values that follow come from paper PMC8428381 (Journal of Virology, 2021).

Where a name gives a salt, the structure may show the parent alone.

What is called IC50 is the midpoint of a concentration-inhibition curve. A higher IC50 goes with weaker potency in that assay.

Chain of factor XIa (FXIa) (P03951 388-623 limits assumed): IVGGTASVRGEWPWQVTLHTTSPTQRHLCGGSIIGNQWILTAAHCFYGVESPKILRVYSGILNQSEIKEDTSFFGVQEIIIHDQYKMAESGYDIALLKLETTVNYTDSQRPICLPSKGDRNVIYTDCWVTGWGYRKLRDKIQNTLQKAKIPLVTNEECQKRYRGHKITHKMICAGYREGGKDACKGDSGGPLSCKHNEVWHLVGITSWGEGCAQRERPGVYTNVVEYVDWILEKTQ
Chain of plasma kallikrein (PK) (P03952 391-626 limits assumed): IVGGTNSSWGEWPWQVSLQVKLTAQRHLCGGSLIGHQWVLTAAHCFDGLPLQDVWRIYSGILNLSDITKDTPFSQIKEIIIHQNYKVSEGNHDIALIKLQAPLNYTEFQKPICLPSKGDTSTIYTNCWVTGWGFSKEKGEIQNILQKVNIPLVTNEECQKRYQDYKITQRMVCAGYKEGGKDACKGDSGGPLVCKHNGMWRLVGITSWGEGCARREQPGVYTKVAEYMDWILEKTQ
Chain of murine uPA (muPA) (P06869 180-426 limits assumed): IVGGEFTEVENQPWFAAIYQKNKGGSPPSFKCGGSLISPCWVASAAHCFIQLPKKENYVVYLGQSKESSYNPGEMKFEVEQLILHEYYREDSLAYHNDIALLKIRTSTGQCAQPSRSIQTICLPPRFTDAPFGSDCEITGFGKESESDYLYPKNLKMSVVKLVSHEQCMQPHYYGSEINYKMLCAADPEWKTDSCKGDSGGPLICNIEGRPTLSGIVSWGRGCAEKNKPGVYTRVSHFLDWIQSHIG

As for `CN(C)C(=O)COC(=O)Cc1ccc(OC(=O)c2ccc(NC(=N)N)cc2)cc1` [camostat, camostat mesylate], the 50% inhibitory concentration (IC50) came out at 86.4 ± 9.4 nM on uPA; 100 ± 41.9 nM at murine uPA (muPA); 10.4 ± 2.7 nM against plasma kallikrein (PK); 44.1 ± 1.1 nM against factor XIa (FXIa); 21.1 ± 3.5 nM on matriptase. Besides, the “SARS-CoV-2 infection of human lung cells” value in the test on SARS-CoV-2 was “inhibits SARS-CoV-2 infection of human lung cells”.
